# Columns and labels:
# Format in all cases: cell-based
# Details in all cases: Cricetulus griseus
# V79-379A [1] = experiment: Cytofluorimetric analysis of V79 379A chinese hamster cells incubated under hypoxic conditions with the compound (10e-4 M)
# How it was run: (§1)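 V79 379A Chinese hamster cells grown as exponential suspension cultures in Eagle's MEM (Earle's salts, suspension-modified) with 7.5% foetal calf serum. Cells incubated with drug at 37 °C under oxic (air + 5% CO2) or hypoxic (nitrogen + 5% CO2) gassing. Flow cytometry used 365 nm laser excitation at 100-200 mW. Emission collected >390 nm, or >410 nm for some compounds. Data gated on forward scatter and fluorescence to exclude debris. Mean fluorescence in arbitrary units, normalized for PMT gain and laser power.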
# V79-379A [2] = experiment: Maximum accumulation of fluorescent metabolites in V79 379A chinese hamster cells after incubation with the compound (10e-4) at tmax; how it was run: as §1
# V79-379A [3] = experiment: Cytofluorimetric analysis of V79 379A chinese hamster cells incubated under oxic conditions with the compound (10e-4 M); how it was run: as §1
smiles,measurement,setting,value
O=[N+]([O-])c1nccn1CC(O)CNc1ccc(-c2cn3ccccc3n2)cc1 (centres undefined),Fluorescence,V79-379A [1],1570 AU
same,Tmax,V79-379A [2],6 h
same,Fluorescence,V79-379A [3],417 AU
CCOC(=O)c1c(C)c(CN(C)CCCn2ccnc2[N+](=O)[O-])c2ccccn12,Fluorescence,V79-379A [1],765 AU
same,Tmax,V79-379A [2],6 h
same,Fluorescence,V79-379A [3],258 AU
N#Cc1c(C(=O)NCCN(CCO)CC(O)Cn2ccnc2[N+](=O)[O-])cn2ccccc12 (centres undefined),Fluorescence,V79-379A [1],81 AU
same,Tmax,V79-379A [2],6 h
same,Fluorescence,V79-379A [3],27 AU
CCOC(=O)c1c(C(=O)NCCN(CCO)CC(O)Cn2ccnc2[N+](=O)[O-])cn2ccccc12 (centres undefined),Fluorescence,V79-379A [1],1140 AU
same,Tmax,V79-379A [2],6 h
same,Fluorescence,V79-379A [3],66 AU
Cc1c(C)n2c(CN(C)CC(O)Cn3ccnc3[N+](=O)[O-])c(C)c(=O)n2c1=O (centres undefined),Fluorescence,V79-379A [1],55 AU
same,Tmax,V79-379A [2],15 h
same,Fluorescence,V79-379A [3],43 AU
O=[N+]([O-])c1nccn1CC(O)CNc1ccc(-c2cc3ccccn3c2)cc1 (centres undefined),Fluorescence,V79-379A [1],169 AU
same,Tmax,V79-379A [2],6 h
same,Fluorescence,V79-379A [3],107 AU
O=c1c(NCC(O)Cn2ccnc2[N+](=O)[O-])cnc2ccccn12 (centres undefined),Fluorescence,V79-379A [1],1750 AU
same,Tmax,V79-379A [2],6 h
same,Fluorescence,V79-379A [3],603 AU
Cc1c(C)n2c(CNCC(O)Cn3ccnc3[N+](=O)[O-])c(C)c(=O)n2c1=O (centres undefined),Fluorescence,V79-379A [1],89 AU
same,Tmax,V79-379A [2],15 h
same,Fluorescence,V79-379A [3],33 AU
